The text below walks through data of ChEMBL document CHEMBL3272228, “Antimalarial activity of some novel derivatives of 2,4-diamino-5(p-chlorophenyl)-6-ethylpyrimidine (pyrimethamine)” (J Med Chem, 1976).

Data set [1] concerns Plasmodium berghei. Put plainly: Antimalarial activity against Plasmodium berghei KBG13 infected in mouse assessed as disease cures at 640 mg/kg. It counts as functional, organism-based. More on the design: dose 640 mg/kg. Summed up: (§1)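 P. berghei strain KBG 13 in mice, groups of five treated, doses up to 640 mg/kg. Scored as increase in mean survival time in days over controls and as cured/treated. Reported values are the lowest dose giving any cure and the lowest dose showing activity.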

In data set [2] the test system is Plasmodium berghei. Put plainly: Antimalarial activity against Plasmodium berghei KBG13 infected in mouse assessed as minimum dose required for disease cures. Type of data set: functional. The method in brief:
as §1

Data set [3] relates to Plasmodium berghei. Put plainly: Antimalarial activity against Plasmodium berghei KBG13 infected in mouse assessed as minimum dose required for activity. Type of data set: functional. The conditions noted are these: for minimal effective dose: read-out: MED. Summed up:
as §1

For data set [4], the system named is Plasmodium berghei. The data set can be described thus: Antimalarial activity against Plasmodium berghei KBG13 infected in mouse assessed as increase in host mean survival time at minimum dose. It counts as functional. Summed up: (§2)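 Mice infected with Plasmodium berghei strain KBG 13. Five mice per dose group, with doses up to 640 mg/kg. Read-out is the increase in mean survival time in days, with cured/treated counts recorded. The minimum active dose is the lowest dose showing activity, and survival gain is also reported at that dose.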

Data set [5] concerns Plasmodium berghei. The data set can be described thus: Antimalarial activity against Plasmodium berghei KBG13 infected in mouse assessed as increase in host mean survival time at 640 mg/kg. Type of data set: functional. The method in brief: as §2
Data set [6] deals with Plasmodium gallinaceum. Put plainly: Antimalarial activity against Plasmodium gallinaceum infected in chicks assessed as increase in host survival time at 100 to 160 mg/kg. It counts as functional. Particulars: dose mg/kg 100-160. Summed up: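 Chicks infected with Plasmodium gallinaceum, in limited testing at doses of 100-160 mg/kg. Activity is expressed as T/C in days of survival at the respective dose levels.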

The subject of data set [7] is Mus musculus. Put plainly: Toxicity in mouse infected with Plasmodium berghei KBG13 assessed as animal death at 640 mg/kg. It counts as organism-based. Also on record: dose 640 mg/kg. Particulars: in vivo.
For data set [8], the species on record is Mus musculus. Put plainly: Toxicity in mouse infected with Plasmodium berghei KBG13 assessed as animal death at 4 times minimum curative dose. Type of data set: organism-based. Particulars: in vivo.
Data set [9] relates to Plasmodium gallinaceum. The data set can be described thus: Antimalarial activity against Plasmodium gallinaceum infected in chicks assessed as increase in host survival. It counts as functional, organism-based. The method in brief: (§3)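 P. gallinaceum in chicks given doses of 100–160 mg/kg. Activity is expressed as T/C, the increase in survival time in days.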
Data set [10] relates to Plasmodium gallinaceum. Put plainly: Antimalarial activity against Plasmodium gallinaceum infected in chicks assessed as increase in host survival at 120 mg/kg. It counts as functional, organism-based. Also on record: dose 120 mg/kg. The method in brief: as §3
For data set [11], the species on record is Mus musculus. Put plainly: Toxicity in mouse infected with Plasmodium berghei KBG13 assessed as animal death at 2 times minimum curative dose. Type of data set: organism-based. The conditions noted are these: in vivo.

Structures are written as SMILES. Active and inactive are the calls of the source. The rule behind the calls is not given here.

`CC(=O)NC(C)c1nc(N)nc(N)c1-c1ccc(Cl)cc1` (racemic): the outcome in data set [1], in [2], in [3] and in data set [4] was inactive.
Take `C/C(=N/N)c1nc(N)nc(N)c1-c1ccc(Cl)cc1`: the MST in data set [5] was determined as 14.8 days; in data set [4] it was 8.4 days. Moreover, in data set [3], the minimal effective dose amounted to 160 mg/kg.
For the molecule `COC(C)(OC)c1nc(N)nc(N)c1-c1ccc(Cl)cc1`, the result in [1] was Active. For the same molecule, the MST was 5.4 days in data set [6] and 4.5 days in data set [4]. Besides, in data set [2], the MCD stood at 320 mg/kg. For the same molecule, the minimal effective dose in data set [3] amounted to 40 mg/kg.
With `C/C(=N\N(C)C)c1nc(N)nc(N)c1-c1ccc(Cl)cc1`, in [7], the Activity entry is “Toxic”. The MCD in data set [2] worked out at 320 mg/kg. The minimal effective dose in data set [3] amounted to 40 mg/kg. Moreover, the MST in data set [4] was found to be 3.8 days.
Turning to `CCOC(C)(OCC)c1nc(N)nc(N)c1-c1ccc(Cl)cc1`, the result in data set [1] was Active. The figures for the MST in [6] and in data set [4] were 5.4 days and 3.5 days, respectively. Besides, the MCD in data set [2] was determined as 160 mg/kg. For the same molecule, in data set [3], the minimal effective dose came out at 20 mg/kg. Moreover, the Activity result in data set [8] was “Non-toxic”.
On to `CC(=O)c1nc(N)nc(N)c1-c1ccc(Cl)cc1`, for which the Activity entry in [7] was “Toxic”. Moreover, the MCD in data set [2] worked out at 320 mg/kg. Also, in [3], the minimal effective dose amounted to 80 mg/kg. Moreover, in data set [4], the MST came to 5.9 days.
Take `CCN(CC)CCCC(C)NC(C)c1nc(N)nc(N)c1-c1ccc(Cl)cc1` (configuration not stated): in [9], the outcome was inactive.
Turning to `C/C(=N\NC(=N)N)c1nc(N)nc(N)c1-c1ccc(Cl)cc1`, the outcome in data set [1], in [2], in data set [3] and in data set [4] was inactive.
Take `CN/N=C(\C)c1nc(N)nc(N)c1-c1ccc(Cl)cc1`: in data set [7], the Activity entry was “Toxic”. Further, the outcome in [2], in data set [3] and in data set [4] was inactive.
Take `CC(O)c1nc(N)nc(N)c1-c1ccc(Cl)cc1` (racemic): the outcome in [1] was Active. In addition, the results for the MST in [6] and in [4] were 5.4 days and 4.7 days, respectively. Besides, the minimal effective dose in data set [3] stood at 80 mg/kg.
`C/C(=N/O)c1nc(N)nc(N)c1-c1ccc(Cl)cc1`: the figures for the MST in data set [5] and in data set [4] were 5.4 days and 3.4 days, respectively. For the same molecule, the minimal effective dose in [3] stood at 160 mg/kg.
Turning to `CC(N)c1nc(N)nc(N)c1-c1ccc(Cl)cc1` (configuration not stated), the outcome in data set [1], in data set [2], in [3] and in [4] was inactive.
In the case of `C/C(c1nc(N)nc(N)c1-c1ccc(Cl)cc1)=[N+](\C)[O-]`, the outcome in [10] was inactive. The MCD in [2] worked out at 640 mg/kg. Besides, the minimal effective dose in data set [3] was determined as 160 mg/kg. In data set [4], the MST was determined as 3.1 days.
On to `CCc1nc(N)nc(N)c1-c1ccc(Cl)cc1` [PYRIMETHAMINE], for which the MCD in data set [2] was determined as 40 mg/kg. Further, in data set [11], the Activity entry was “Toxic”.
